Published values gathered from unrelated publications.
Protocols differ between the studies behind these lines.
HTR2C: 5-hydroxytryptamine receptor 2C (HTR2C, Homo sapiens, UniProt P28335)

Compound	target	read-out	action	method	tested at	measurement	value
COc1cc2c3c(c1OC)-c1c(OC)ccc(Cl)c1CC3N(C)CC2 (racemic)	HTR2C	ligand displacement		radioligand	10 µM	inhibition	80%
COc1cc(CCNC(C)c2ccccc2O)c(OC)cc1Br (stereo not shown)	HTR2C	calcium signal	agonist			Emax	92%
O=P(O)(O)O[C@H]1[C@H](OP(=O)(O)O)[C@@H](OP(=O)(O)O)[C@H](OP(=O)(O)O)[C@@H](OP(=O)(O)O)[C@H]1OP(=O)(O)O	Toxin B (tcdB, Clostridioides difficile, UniProt P18177)	binding		ITC		residence time	0.4 min
COc1cc2c(cc1OC)-c1c(OC)c(OC)cc3c1[C@H](C2)N(C)CC3	HTR2C	ligand displacement		radioligand	10 µM	inhibition	79%
COc1cc(CCNCc2ccccc2O)c(OC)cc1C#N	HTR2C	G protein activation	agonist	BRET		Emax	122%
COc1cc2c3c(c1OC)-c1c(OC)ccc(O)c1CC3N(C)CC2 (stereo not shown)	HTR2C	ligand displacement		radioligand	10 µM	inhibition	60%
Nc1ncnc2c1ncn2[C@@H]1O[C@H](C[C@@H](N)CC[C@H](N)C(=O)O)[C@@H](O)[C@H]1O	mRNA cap guanine-N(7) methyltransferase (RNMT, Homo sapiens, UniProt O43148)	enzyme activity	inhibitor		12.5 µM	inhibition	61.8%
[2H]c1c([2H])c([C@]2([2H])CCCN2C(=O)C(C)(C)Oc2ccc3cn[nH]c3c2)c([2H])c([2H])c1C([2H])([2H])[2H]	Tyrosine-protein kinase receptor TYRO3 (TYRO3, Homo sapiens, UniProt Q06418)	binding		competition with immobilised ligand	1 µM	remaining binding	57%
COc1cc(CCNC(C)c2ccccc2)c(OC)cc1C#N (stereo not shown)	HTR2C	calcium signal	agonist			Emax	41%
CC(C)CC(=O)OC[C@H]1O[C@@](C#N)(c2ccc3c(N)ncnn23)[C@H](O)[C@@H]1O	B2 bradykinin receptor (BDKRB2, Homo sapiens, UniProt P30411)	cell-free assay			20 µM	inhibition	-2%
